Experimental data taken from publication PMC2606940 (The Journal of General Physiology, 2009).
Substitutions are numbered along the chain they refer to. Where two headings read alike, the source gives them in different places.

Legend:
Type in all cases: cell-based
CLC-0 E166I mutant = biological target: T1, CLC-0 E166I mutant (Torpedo marmorata, UniProt P21564, C212S/E166I); details: read-out: Apparent affinity (K1/2)
T1 sequence (P21564 1-805 E166I/C212S): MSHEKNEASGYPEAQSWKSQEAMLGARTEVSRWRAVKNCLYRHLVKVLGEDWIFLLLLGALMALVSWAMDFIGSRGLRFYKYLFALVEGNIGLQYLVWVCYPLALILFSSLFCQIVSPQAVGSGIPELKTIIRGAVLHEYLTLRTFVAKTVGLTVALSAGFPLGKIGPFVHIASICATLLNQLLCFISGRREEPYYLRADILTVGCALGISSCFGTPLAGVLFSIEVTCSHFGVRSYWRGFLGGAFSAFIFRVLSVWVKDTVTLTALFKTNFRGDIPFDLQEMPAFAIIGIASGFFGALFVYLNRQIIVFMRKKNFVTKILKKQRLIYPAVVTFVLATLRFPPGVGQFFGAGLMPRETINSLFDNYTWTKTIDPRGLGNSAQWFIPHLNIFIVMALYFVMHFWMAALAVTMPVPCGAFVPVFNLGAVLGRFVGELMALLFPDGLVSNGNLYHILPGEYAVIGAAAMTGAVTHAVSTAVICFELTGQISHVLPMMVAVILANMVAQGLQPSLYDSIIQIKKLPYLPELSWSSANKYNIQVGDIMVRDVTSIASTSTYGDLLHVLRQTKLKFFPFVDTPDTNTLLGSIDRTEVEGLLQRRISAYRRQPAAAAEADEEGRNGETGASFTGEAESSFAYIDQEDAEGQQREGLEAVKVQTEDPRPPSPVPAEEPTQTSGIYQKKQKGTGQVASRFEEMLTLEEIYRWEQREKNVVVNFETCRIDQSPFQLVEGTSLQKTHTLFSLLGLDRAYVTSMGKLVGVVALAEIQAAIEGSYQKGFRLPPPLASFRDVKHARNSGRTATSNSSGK
Outline: (§1)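 CLC-0 mutants in the C212S background were transfected into HEK293 cells with lipofectamine and recorded 1–3 d later as excised inside-out patches. Both sides held 130 mM NaCl, 5 mM MgCl2, 10 mM HEPES and 1 mM EGTA, pH 7.4. CPA was perfused continuously onto the cytoplasmic face. Steady-state current over the last 10 ms was normalized to bracketing blocker-free controls and fitted to a Langmuir function for K1/2. Values are mean ± SEM of ~4–6 patches.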

CLC-0 E166L mutant = biological target: T2, CLC-0 E166L mutant (Torpedo marmorata, UniProt P21564, C212S/E166L); details: for IC50: read-out: Apparent affinity (K1/2)
T2 sequence (P21564 1-805 E166L/C212S): T1 sequence (P21564 1-805 E166I/C212S) with I166L
Outline: as §1

CLC-0 E166Y mutant = biological target: T3, CLC-0 E166Y mutant (Torpedo marmorata, UniProt P21564, C212S/E166Y); details: read-out: Apparent affinity (K1/2)
T3 sequence (P21564 1-805 E166Y/C212S): T1 sequence (P21564 1-805 E166I/C212S) with I166Y
Outline: as §1

Question: With `O=C(O)COc1ccc(Cl)cc1` [CPA, p-chlorophenoxy acetate] as the compound, how does the IC50 (CLC-0 E166I mutant; −40 mV) read?
Answer: The IC50 was 1250 ± 230 µM.

Question: What about the IC50 (CLC-0 E166I mutant; −60 mV) of the same compound?
Answer: The IC50 was 683 ± 85 µM.

Question: And the IC50 (CLC-0 E166I mutant; −80 mV)?
Answer: The IC50 was 384 ± 41 µM.

Question: And the IC50 (CLC-0 E166I mutant; −100 mV)?
Answer: Its IC50 is 220 ± 24 µM.

Question: What about the IC50 (CLC-0 E166I mutant; −120 mV) of the same compound?
Answer: The IC50 was 117 ± 11 µM.

Question: And the IC50 (CLC-0 E166I mutant; −140 mV)?
Answer: The IC50 was 68 ± 8 µM.

Question: And the IC50 (CLC-0 E166I mutant; −160 mV)?
Answer: Its IC50 is 39 ± 4 µM.

Question: What about the block of current (CLC-0 E166L mutant; 0.3 mM CPA, −160 mV) of the same compound?
Answer: Its block of current is ~60%.

Question: What about the IC50 (CLC-0 E166L mutant; −40 mV) of the same compound?
Answer: Its IC50 is 4640 ± 190 µM.

Question: And the IC50 (CLC-0 E166L mutant; −60 mV)?
Answer: The IC50 was 2610 ± 80 µM.

Question: What about the IC50 (CLC-0 E166L mutant; −80 mV) of the same compound?
Answer: Its IC50 is 1460 ± 30 µM.

Question: And the IC50 (CLC-0 E166L mutant; −100 mV)?
Answer: Its IC50 is 800 ± 20 µM.

Question: What about the IC50 (CLC-0 E166L mutant; −120 mV) of the same compound?
Answer: The IC50 was 470 ± 10 µM.

Question: What about the IC50 (CLC-0 E166L mutant; −140 mV) of the same compound?
Answer: Its IC50 is 280 ± 10 µM.

Question: And the IC50 (CLC-0 E166L mutant; −160 mV)?
Answer: Its IC50 is 180 ± 10 µM.

Question: What about the IC50 (CLC-0 E166Y mutant; −40 mV) of the same compound?
Answer: The IC50 was 6180 ± 670 µM.

Question: What about the IC50 (CLC-0 E166Y mutant; −60 mV) of the same compound?
Answer: Its IC50 is 2790 ± 150 µM.

Question: What about the IC50 (CLC-0 E166Y mutant; −80 mV) of the same compound?
Answer: Its IC50 is 1370 ± 50 µM.

Question: And the IC50 (CLC-0 E166Y mutant; −100 mV)?
Answer: Its IC50 is 700 ± 10 µM.

Question: What about the IC50 (CLC-0 E166Y mutant; −120 mV) of the same compound?
Answer: Its IC50 is 380 ± 10 µM.

Question: And the IC50 (CLC-0 E166Y mutant; −140 mV)?
Answer: The IC50 was 220 ± 10 µM.

Question: What about the IC50 (CLC-0 E166Y mutant; −160 mV) of the same compound?
Answer: The IC50 was 130 ± 10 µM.

Question: Which IC50 (CLC-0 E166I mutant; −40 mV) does the source give for `CCCCCCCC(=O)O` [octanoate] here?
Answer: The IC50 was 218 ± 49 µM.

Question: What about the IC50 (CLC-0 E166I mutant; −60 mV) of the same compound?
Answer: The IC50 was 136 ± 26 µM.

Question: And the IC50 (CLC-0 E166I mutant; −80 mV)?
Answer: Its IC50 is 79 ± 13 µM.

Question: And the IC50 (CLC-0 E166I mutant; −100 mV)?
Answer: The IC50 was 45 ± 7 µM.

Question: And the IC50 (CLC-0 E166I mutant; −120 mV)?
Answer: Its IC50 is 26 ± 3 µM.

Question: And the IC50 (CLC-0 E166I mutant; −140 mV)?
Answer: The IC50 was 15 ± 2 µM.

Question: What about the IC50 (CLC-0 E166I mutant; −160 mV) of the same compound?
Answer: Its IC50 is 9 ± 1 µM.

Question: What about the IC50 (CLC-0 E166L mutant; −40 mV) of the same compound?
Answer: The IC50 was 342 ± 53 µM.

Question: What about the IC50 (CLC-0 E166L mutant; −60 mV) of the same compound?
Answer: Its IC50 is 192 ± 22 µM.

Question: And the IC50 (CLC-0 E166L mutant; −80 mV)?
Answer: Its IC50 is 106 ± 10 µM.

Question: What about the IC50 (CLC-0 E166L mutant; −100 mV) of the same compound?
Answer: Its IC50 is 57 ± 5 µM.

Question: And the IC50 (CLC-0 E166L mutant; −120 mV)?
Answer: The IC50 was 32 ± 3 µM.

Question: And the IC50 (CLC-0 E166L mutant; −140 mV)?
Answer: Its IC50 is 18 ± 2 µM.

Question: What about the IC50 (CLC-0 E166L mutant; −160 mV) of the same compound?
Answer: The IC50 was 11 ± 1 µM.

Question: And the IC50 (CLC-0 E166Y mutant; −80 mV)?
Answer: The IC50 was 16700 ± 650 µM.

Question: And the IC50 (CLC-0 E166Y mutant; −100 mV)?
Answer: Its IC50 is 11200 ± 540 µM.

Question: And the IC50 (CLC-0 E166Y mutant; −120 mV)?
Answer: The IC50 was 7430 ± 410 µM.

Question: And the IC50 (CLC-0 E166Y mutant; −140 mV)?
Answer: Its IC50 is 4990 ± 310 µM.

Question: And the IC50 (CLC-0 E166Y mutant; −160 mV)?
Answer: The IC50 was 3360 ± 180 µM.
